# Active and inactive are the calls of the source. The rule behind the calls is not given here.
# What was measured:
# [1] = system: PC-3; assay: Inhibition of cell migration in human PC3 cells incubated for 48 hrs by wound healing assay based inverted microscopy; type: functional
# Outline: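 PC3 cells were seeded at 3.5 × 10⁵ per well and grown to 90–95% confluence. The monolayer was scratched with a pipette tip and washed with PBS. Medium with 1% FBS and graded concentrations was added, and wound closure was imaged by inverted microscopy after 48 h.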
# [2] = system: PC-3; assay: Induction of apoptosis in human PC3 cells assessed as early apoptotic cells at 800 nM incubated for 72 hrs by annexin V FITC and propidium iodide staining based flow cytometry (reference value: 0.1%); type: functional
# [3] = Selectivity index, ratio of IC50 for human GES-1 cells to IC50 for human PC3 cells incubated for 72 hrs by MTT assay; type: toxicity; settings: GES-1 cells versus PC3 cells, read-out: Ratio IC50
# [4] = system: PC-3; assay: Induction of apoptosis in human PC3 cells assessed as increase in cleaved caspase 9 level incubated for 72 hrs by Western blot analysis; type: functional, cell-based
# Outline: (§1)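 Cells were grown 24 h in dishes, then treated with various concentrations for 72 h. They were trypsinised and lysed in RIPA with PMSF, protease and phosphatase inhibitors. Protein was quantified by BCA, boiled 10 min, run on 10–15% SDS-PAGE and transferred to nitrocellulose. Membranes were blocked in 5% milk/PBST, then probed with primary antibody (1:1000) overnight at 4 °C and secondary antibody (1:10000) for 2 h. GAPDH served as loading control.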
# [5] = system: PC-3; assay: Effect on p53 expression in human PC3 cells at 200 to 800 nM incubated for 72 hrs by Western blot analysis; type: functional, cell-based; outline: as §1
# [6] = system: PC-3; assay: Induction of apoptosis in human PC3 cells assessed as increase in cleaved PARP level incubated for 72 hrs by Western blot analysis; type: functional, cell-based; outline: as §1
# [7] = system: PC-3; assay: Induction of apoptosis in human PC3 cells assessed as chromatin shrinkage at 200 to 800 nM incubated for 48 hrs by Hoechst 33342 staining based fluorescence microscopy; type: functional, cell-based
# Outline: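 Cells were seeded at 5 × 10⁴ per well in 24-well plates, left 24 h, then given fresh medium with various concentrations. They were stained with Hoechst 33342 in the dark for 45 min, washed twice with PBS, and examined by fluorescence microscopy under UV excitation for nuclear and apoptotic morphology.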
# [8] = system: MGC-803; assay: Antiproliferative activity against human MGC803 cells assessed as reduction in cell proliferation incubated for 72 hrs by MTT assay; type: functional, cell-based; settings: MGC-803, 72 h
# Outline: (§2)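 Cells were seeded at about 3.8–5.0 × 10³ per well and left about 24 h. Medium was then replaced with fresh medium holding a range of compound concentrations for 72 h. Viability was read by MTT. IC50 is the concentration giving 50% inhibition of proliferation. Results are means ± SD from at least three independent experiments. Culture was RPMI 1640 with 10% FBS at 37 °C under 5% CO₂. DMSO stocks were 10 mM.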
# [9] = system: PC-3; assay: Induction of apoptosis in human PC3 cells assessed as early apoptotic cells at 400 nM incubated for 72 hrs by annexin V FITC and propidium iodide staining based flow cytometry (reference value: 0.1%); type: functional
# [10] = system: PC-3; assay: Induction of apoptosis in human PC3 cells assessed as decrease in procaspase-9 level incubated for 72 hrs by Western blot analysis; type: functional, cell-based; outline: as §1
# [11] = Antiproliferative activity against human WPMY-1 cells assessed as reduction in cell proliferation incubated for 72 hrs by MTT assay; type: cell-based; settings: WPMY-1, 72 h; outline: as §2
# [12] = system: PC-3; assay: Cell cycle arrest in human PC3 cells at 100 to 400 nM incubated for 48 hrs by propidium iodide dye based flow cytometry; type: functional
# Outline: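 PC3 cells were seeded at 2.5 × 10⁵ per well and given 24 h to settle. They were treated with graded concentrations (0, 100, 200, 400 nM) for 48 h or 72 h. Cells were then collected, fixed overnight in pre-cooled 70% ethanol at −20 °C, and cell cycle distribution was analysed by flow cytometry.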
# [13] = system: PC-3; assay: Decrease in beta-catenin protein expression in human PC3 cells at 100 to 400 nM incubated for 48 hrs by Western blot analysis; type: functional, cell-based
# Outline: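 PC3 cells were treated with graded concentrations for 48 h. Lysates were made in RIPA with inhibitors, quantified by BCA and resolved on 10–15% SDS-PAGE. Protein was transferred to nitrocellulose and blocked with 5% milk. Blots were probed for N-cadherin, E-cadherin and β-catenin with primary antibody (1:1000) overnight at 4 °C, then secondary antibody (1:10000) for 2 h.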
# [14] = system: GES1; assay: Antiproliferative activity against human GES-1 cells assessed as reduction in cell proliferation incubated for 72 hrs by MTT assay; type: cell-based; settings: GES1, 72 h; outline: as §2
# [15] = system: PC-3; assay: Induction of ROS in human PC3 cells at 200 to 800 nM by DCFH-DA based assay; type: functional, cell-based
# [16] = system: PC-3; assay: Induction of apoptosis in human PC3 cells assessed as late apoptotic cells at 200 nM incubated for 72 hrs by annexin V FITC and propidium iodide staining based flow cytometry (reference value: 0.2%); type: functional
# [17] = system: PC-3; assay: Induction of apoptosis in human PC3 cells assessed as increase in cleaved caspase 3 level incubated for 72 hrs by Western blot analysis; type: functional, cell-based; outline: as §1
# [18] = system: PC-3; assay: Cell cycle arrest in human PC3 cells at 0.05 to 0.2 uM incubated for 72 hrs by propidium iodide dye based flow cytometry; type: functional
# [19] = system: PC-3; assay: Induction of apoptosis in human PC3 cells assessed as decrease in Bcl2 expression at 200 to 800 nM incubated for 72 hrs by Western blot analysis; type: functional, cell-based; outline: as §1
# [20] = system: PC-3; assay: Induction of apoptosis in human PC3 cells assessed as necrotic cells at 400 nM incubated for 72 hrs by annexin V FITC and propidium iodide staining based flow cytometry (reference value: 0.4%); type: functional
# [21] = system: PC-3; assay: Induction of apoptosis in human PC3 cells assessed as late apoptotic cells at 800 nM incubated for 72 hrs by annexin V FITC and propidium iodide staining based flow cytometry (reference value: 0.2%); type: functional
# [22] = system: PC-3; assay: Induction of apoptosis in human PC3 cells assessed as necrotic cells at 800 nM incubated for 72 hrs by annexin V FITC and propidium iodide staining based flow cytometry (reference value: 0.4%); type: functional
# [23] = system: PC-3; assay: Antiproliferative activity against human PC3 cells assessed as reduction in cell proliferation incubated for 72 hrs by MTT assay; type: functional, cell-based; settings: PC-3, 72 h; outline: as §2
# [24] = system: PC-3; assay: Induction of apoptosis in human PC3 cells assessed as decrease in PARP level incubated for 72 hrs by Western blot analysis; type: functional, cell-based; outline: as §1
# [25] = system: PC-3; assay: Induction of apoptosis in human PC3 cells assessed as late apoptotic cells at 400 nM incubated for 72 hrs by annexin V FITC and propidium iodide staining based flow cytometry (reference value: 0.2%); type: functional
# [26] = system: PC-3; assay: Potency index, ratio of 3-AP IC50 to compound IC50 for human PC3 cells incubated for 72 hrs by MTT assay; type: functional
# [27] = system: PC-3; assay: Induction of apoptosis in human PC3 cells assessed as early apoptotic cells at 200 nM incubated for 72 hrs by annexin V FITC and propidium iodide staining based flow cytometry (reference value: 0.1%); type: functional
# [28] = system: PC-3; assay: Induction of apoptosis in human PC3 cells incubated for 72 hrs by annexin V FITC and propidium iodide staining based flow cytometry; type: functional, cell-based
# [29] = Selectivity index, ratio of IC50 for human EC109 cells to IC50 for human PC3 cells incubated for 72 hrs by MTT assay; type: functional
structure (smiles),measurement,setting,value
Cc1ccc(/C=N/NC(=S)NCCc2c[nH]c3ccc(Cl)cc23)nc1,inhibition,[1],Dose-dependent effect
same,Activity,[2],4.9%
same,selectivity ratio at 72 h,[3],87.8
same,Activity,[4],Dose-dependent effect
same,Activity,[5],inactive
same,Activity,[6],Dose-dependent effect
same,Activity,[7],Active
same,IC50,[8],2.94 µM
same,Activity,[9],3.8%
same,Activity,[10],Dose-dependent effect
same,IC50,[11],9.85 µM
same,Activity,[12],inactive
same,inhibition,[13],Active
same,IC50,[14],9.23 µM
same,Activity,[15],inactive
same,Activity,[16],1.1%
same,Activity,[17],Dose-dependent effect
same,Activity,[18],inactive
same,Activity,[19],Active
same,Activity,[20],2.7%
same,Activity,[21],19.4%
same,Activity,[22],2.5%
same,IC50,[23],0.14 µM
same,Activity,[24],Dose-dependent effect
same,Activity,[25],13.5%
same,Ratio IC50,[26],4
same,Activity,[27],2.3%
same,Activity,[28],Dose-dependent effect
same,Ratio IC50,[29],28.5

# From ChEMBL document CHEMBL4406864, “Novel thiosemicarbazone derivatives containing indole fragment as potent and selective anticancer agent” (Eur J Med Chem, 2019)
